Where a name gives a salt, the structure may show the parent alone.
Assays:
[1] = Ionization constant was determined; type: physicochemical
Method in brief: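 Determined by pH-metric titration in 0.1 M KNO₃ at 21 °C.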

[2] = Inhibitory concentration against tyramine oxidase of Arthrobacter spp.; Competitive inhibition
[3] = molecular target: T1, Amine oxidase [flavin-containing] A (Homo sapiens, UniProt P21397); assay: Inhibitory concentration for human liver monoamine oxidase A
T1 sequence (P21397 whole entry): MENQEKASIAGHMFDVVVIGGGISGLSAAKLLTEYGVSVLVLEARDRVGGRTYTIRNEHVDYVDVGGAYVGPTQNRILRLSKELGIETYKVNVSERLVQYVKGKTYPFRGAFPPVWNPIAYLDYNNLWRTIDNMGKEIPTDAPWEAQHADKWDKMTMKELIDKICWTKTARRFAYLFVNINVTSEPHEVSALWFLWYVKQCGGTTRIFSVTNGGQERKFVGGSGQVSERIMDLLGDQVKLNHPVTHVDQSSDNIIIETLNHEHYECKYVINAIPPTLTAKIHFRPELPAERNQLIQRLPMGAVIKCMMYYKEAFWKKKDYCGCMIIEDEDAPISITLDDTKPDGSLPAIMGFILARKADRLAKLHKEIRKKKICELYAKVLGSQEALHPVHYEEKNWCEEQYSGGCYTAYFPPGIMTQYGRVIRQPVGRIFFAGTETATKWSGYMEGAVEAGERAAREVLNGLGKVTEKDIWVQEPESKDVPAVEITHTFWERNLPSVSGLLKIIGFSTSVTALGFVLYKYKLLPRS

[4] = molecular target: T2, Amine oxidase [flavin-containing] B (Homo sapiens, UniProt P27338); assay: Inhibitory concentration for human liver monoamine oxidase B
T2 sequence (P27338 whole entry): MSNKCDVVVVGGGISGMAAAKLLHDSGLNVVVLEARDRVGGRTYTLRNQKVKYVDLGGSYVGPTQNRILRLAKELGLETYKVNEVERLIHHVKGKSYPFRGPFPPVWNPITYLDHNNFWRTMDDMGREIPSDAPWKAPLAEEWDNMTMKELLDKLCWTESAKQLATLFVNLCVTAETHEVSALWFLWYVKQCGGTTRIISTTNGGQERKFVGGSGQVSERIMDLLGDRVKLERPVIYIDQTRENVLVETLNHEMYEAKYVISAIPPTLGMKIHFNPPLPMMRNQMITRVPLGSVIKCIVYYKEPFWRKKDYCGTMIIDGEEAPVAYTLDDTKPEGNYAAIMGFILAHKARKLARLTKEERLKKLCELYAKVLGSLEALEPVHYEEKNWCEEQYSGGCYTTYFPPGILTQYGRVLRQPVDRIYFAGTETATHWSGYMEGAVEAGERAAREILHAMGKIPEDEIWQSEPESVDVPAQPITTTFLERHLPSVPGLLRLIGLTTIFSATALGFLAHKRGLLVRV

[5] = Inhibitory concentration against tyramine oxidase of Arthrobacter spp.; Irreversible inhibition
[6] = Inhibition concentration against tyramine oxidase of Arthrobacter spp.; Partially irreversible inhibition
[7] = Inhibitory concentration against tyramine oxidase of Arthrobacter spp.; Not determined.

Structure (SMILES) | pKa ([1]; read-out: pKa) | IC50 [2] [µM] | further results
N[C@@H]1C[C@H]1c1ccccc1 (relative stereo) [TRANYLCYPROMINE HYDROCHLORIDE] | 8.47 | 35 | –
N[C@H]1C[C@]1(F)c1ccccc1 (relative stereo) | 7.35 | 3.6 | –
Cc1ccc([C@@]2(F)C[C@H]2N)cc1 (relative stereo) | 7.41 | 0.39 | IC50 [3]: 6.7 µM; IC50 [4]: 6.7 µM
NC1CC1c1ccccc1 (stereo not drawn) | 8.5 | – | IC50 [5]: 33 µM
N[C@H]1C[C@]1(F)c1ccc(F)cc1 (relative stereo) | 6.88 | – | IC50 [6]: 75 µM
N[C@@H]1C[C@]1(F)c1ccccc1 (relative stereo) | 6.98 | – | IC50 [6]: 190 µM
NNC(N)=O [HYDRAZINECARBOXAMIDE] | – | – | IC50 [3]: 6.7 µM
Cl.NC1CC1(F)c1ccc(Cl)cc1 (stereo in doubt) | – | – | IC50 [6]: 89 µM; pKa [1]: 6.81

The next lines start with results.

pKa ([1]; read-out: pKa) | IC50 [2] [µM] | Structure (SMILES) | further results
7.31 | 8.1 | N[C@@H]1C[C@]1(F)c1ccc(F)cc1 (relative stereo) | –
7.04 | – | Cc1ccc([C@@]2(F)C[C@@H]2N)cc1 | IC50 [7]: 51 µM
7.19 | 3.7 | NC1CC1(F)c1ccc(Cl)cc1 (trans isomer) | –
